Assay results from PMC8148061 (Acta Pharmaceutica Sinica. B, 2020).
Where two headings read alike, the source gives them in different places.

Assays:
Ba/F3 Bcr-Abl^T315I = experiment: Antiproliferation cell assay; assay type: cell-based; conditions: read-out: Cellular inhibition IC50 Ba/F3 Bcr-Abl^T315I
Ba/F3 Bcr-Abl^WT = experiment: Antiproliferation cell assay; assay type: cell-based; conditions: read-out: Cellular inhibition IC50 Ba/F3 Bcr-Abl^WT
K562 = experiment: Antiproliferation cell assay; assay type: cell-based, human; conditions: read-out: Cellular inhibition IC50 K562
Outline: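 K562 (ATCC) cells were grown in RPMI-1640 with 10% FBS, penicillin, streptomycin and 2 mmol/L glutamine at 37 °C in humidified CO2. Log-phase cells were seeded at ~3000/well, rested overnight, then exposed to test compound or vehicle for 72 h (10 mmol/L DMSO stocks). CCK-8 was read as OD450−OD650, with viability normalised to no-cell blank and vehicle wells. IC50 came from concentration–response curve fitting, mean ± SD.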

Bcr-Abl^T315I = Bcr-Abl^T315I (Homo sapiens, UniProt P00519+P11274, T315I); experiment: Western blot degradation study in Ba/F3 cells expressed Bcr-Abl^T315I; assay type: cell-based; conditions: 24 h treatment, Western blot

## 3-((1H-Pyrazolo[3,4-b]pyridin-5-yl)ethynyl)-N-(4-((4-(13-((2-(2,6-dioxopiperidin-3-yl)-1,3-dioxoisoindolin-4-yl)amino)-13-oxotridecyl)piperazin-1-yl)methyl)-3-(trifluoromethyl)phenyl)-4-methylbenzamide [7s]
Ba/F3 Bcr-Abl^T315I; 72 h, CCK-8, mean ± SD
  IC50: 114 ± 29.9 nM
Ba/F3 Bcr-Abl^WT; 72 h, CCK-8, mean ± SD
  IC50: 61 ± 1.7 nM
K562; 72 h, CCK-8, mean ± SD
  IC50: 57.8 ± 19.5 nM
Bcr-Abl^T315I
  DR against Ba/F3 Bcr-Abl^T315I (%) 100 nmol/L: −7.20%
  DR against Ba/F3 Bcr-Abl^T315I (%) 300 nmol/L: 45.61%

## Cc1ccc(C(=O)Nc2ccc(CN3CCN(CCOCCOCCC(=O)Nc4cccc5c4CN(C4CCC(=O)NC4=O)C5=O)CC3)c(C(F)(F)F)c2)cc1C#Cc1cnc2[nH]ncc2c1 (stereo not shown) [7b, 3-((1H-Pyrazolo[3,4-b]pyridin-5-yl)ethynyl)-N-(4-((4-(2-(2-(3-((2-(2,6-dioxopiperidin-3-yl)-1-oxoisoindolin-4-yl)amino)-3-oxopropoxy)ethoxy)ethyl)piperazin-1-yl)methyl)-3-(trifluoromethyl)phenyl)-4-methylbenzamide]
Ba/F3 Bcr-Abl^T315I; Mus musculus, BaF3, 72 h
  IC50: 287 ± 23 nM
Ba/F3 Bcr-Abl^WT; Mus musculus, BaF3, 72 h
  IC50: 65.3 ± 30.2 nM
K562; Homo sapiens, K562, 72 h
  IC50: 4 ± 0.6 nM
Bcr-Abl^T315I
  DR against Ba/F3 Bcr-Abl^T315I (%) 100 nmol/L: −9.18%
  DR against Ba/F3 Bcr-Abl^T315I (%) 300 nmol/L: −4.21%

## Cc1ccc(C(=O)Nc2ccc(CN3CCN(CCOCCOCCOc4cccc5c4C(=O)N(C4CCC(=O)NC4=O)C5=O)CC3)c(C(F)(F)F)c2)cc1C#Cc1cnc2[nH]ncc2c1 (stereo not shown) [7c, 3-((1H-Pyrazolo[3,4-b]pyridin-5-yl)ethynyl)-N-(4-((4-(2-(2-(2-((2-(2,6-dioxopiperidin-3-yl)-1,3-dioxoisoindolin-4-yl)oxy)ethoxy)ethoxy)ethyl)piperazin-1-yl)methyl)-3-(trifluoromethyl)phenyl)-4-methylbenzamide]
Ba/F3 Bcr-Abl^T315I; Mus musculus, BaF3, 72 h
  IC50: 212 ± 101 nM
Ba/F3 Bcr-Abl^WT; Mus musculus, BaF3, 72 h
  IC50: 22.4 ± 10.2 nM
K562; Homo sapiens, K562, 72 h
  IC50: 3.2 ± 0.1 nM
Bcr-Abl^T315I
  DR against Ba/F3 Bcr-Abl^T315I (%) 100 nmol/L: −15.62%
  DR against Ba/F3 Bcr-Abl^T315I (%) 300 nmol/L: 9.98%

## Cc1ccc(C(=O)Nc2ccc(CN3CCN(CCOCCOCCC(=O)N[C@H](C(=O)C4C[C@H](O)C[C@H]4C(=O)NCc4ccc(-c5scnc5C)cc4)C(C)(C)C)CC3)c(C(F)(F)F)c2)cc1C#Cc1cnc2[nH]ncc2c1 (stereo partly drawn) [7d, 3-((1H-Pyrazolo[3,4-b]pyridin-5-yl)ethynyl)-N-(4-((4-(2-(2-(3-(((2S)-1-((2R,4S)-4-hydroxy-2-((4-(4-methylthiazol-5-yl)benzyl)carbamoyl)cyclopentyl)-3,3-dimethyl-1-oxobutan-2-yl)amino)-3-oxopropoxy)ethoxy)ethyl)piperazin-1-yl)methyl)-3-(trifluoromethyl)phenyl)-4-methylbenzamide]
Ba/F3 Bcr-Abl^T315I; Mus musculus, BaF3, 72 h
  IC50: 981 ± 24.9 nM
Ba/F3 Bcr-Abl^WT; Mus musculus, BaF3, 72 h
  IC50: 337 ± 6.1 nM
K562; Homo sapiens, K562, 72 h
  IC50: 31 ± 0.1 nM
Bcr-Abl^T315I
  DR against Ba/F3 Bcr-Abl^T315I (%) 100 nmol/L: −18.26%
  DR against Ba/F3 Bcr-Abl^T315I (%) 300 nmol/L: −10.51%

## Cc1ccc(C(=O)Nc2ccc(CN3CCN(CCOCCOCCNC(=O)[C@H](CC(C)C)NC(=O)[C@@H](O)[C@H](N)Cc4ccccc4)CC3)c(C(F)(F)F)c2)cc1C#Cc1cnc2[nH]ncc2c1 [7e, 3-((1H-Pyrazolo[3,4-b]pyridin-5-yl)ethynyl)-N-(4-((4-((11S,14S,15R)-15-amino-14-hydroxy-11-isobutyl-10,13-dioxo-16-phenyl-3,6-dioxa-9,12-diazahexadecyl)piperazin-1-yl)methyl)-3-(trifluoromethyl)phenyl)-4-methylbenzamide]
Ba/F3 Bcr-Abl^T315I; Mus musculus, BaF3, 72 h
  IC50: 2310 ± 424 nM
Ba/F3 Bcr-Abl^WT; Mus musculus, BaF3, 72 h
  IC50: 240 ± 75.4 nM
K562; Homo sapiens, K562, 72 h
  IC50: 58.6 ± 11.4 nM
Bcr-Abl^T315I
  DR against Ba/F3 Bcr-Abl^T315I (%) 100 nmol/L: −14.92%
  DR against Ba/F3 Bcr-Abl^T315I (%) 300 nmol/L: 11.17%

## Cc1ccc(C(=O)Nc2ccc(CN3CCN(CCOCCOCCC(=O)NC45CC6CC(CC(C6)C4)C5)CC3)c(C(F)(F)F)c2)cc1C#Cc1cnc2[nH]ncc2c1 [7f, 3-((1H-Pyrazolo[3,4-b]pyridin-5-yl)ethynyl)-N-(4-((4-(2-(2-(3-(adamantan-1-ylamino)-3-oxopropoxy)ethoxy)ethyl)piperazin-1-yl)methyl)-3-(trifluoromethyl)phenyl)-4-methylbenzamide]
Ba/F3 Bcr-Abl^T315I; Mus musculus, BaF3, 72 h
  IC50: > 10000 nM
Ba/F3 Bcr-Abl^WT; Mus musculus, BaF3, 72 h
  IC50: > 10000 nM
K562; Homo sapiens, K562, 72 h
  IC50: > 10000 nM
Bcr-Abl^T315I
  DR against Ba/F3 Bcr-Abl^T315I (%) 100 nmol/L: −5.26%
  DR against Ba/F3 Bcr-Abl^T315I (%) 300 nmol/L: 11.72%

## Cc1ccc(C(=O)Nc2ccc(CN3CCN(CCOCCC(=O)Nc4cccc5c4C(=O)N(C4CCC(=O)NC4=O)C5=O)CC3)c(C(F)(F)F)c2)cc1C#Cc1cnc2[nH]ncc2c1 (stereo not shown) [7g, 3-((1H-Pyrazolo[3,4-b]pyridin-5-yl)ethynyl)-N-(4-((4-(2-(3-((2-(2,6-dioxopiperidin-3-yl)-1,3-dioxoisoindolin-4-yl)amino)-3-oxopropoxy)ethyl)piperazin-1-yl)methyl)-3-(trifluoromethyl)phenyl)-4-methylbenzamide]
Ba/F3 Bcr-Abl^T315I; Mus musculus, BaF3, 72 h
  IC50: 67.5 ± 3.2 nM
Ba/F3 Bcr-Abl^WT; Mus musculus, BaF3, 72 h
  IC50: 20.7 ± 2.4 nM
K562; Homo sapiens, K562, 72 h
  IC50: 3.5 ± 0.5 nM
Bcr-Abl^T315I
  DR against Ba/F3 Bcr-Abl^T315I (%) 100 nmol/L: −11.43%
  DR against Ba/F3 Bcr-Abl^T315I (%) 300 nmol/L: 28.39%

## Cc1ccc(C(=O)Nc2ccc(CN3CCN(CCOCCOCCOCCOCCC(=O)Nc4cccc5c4C(=O)N(C4CCC(=O)NC4=O)C5=O)CC3)c(C(F)(F)F)c2)cc1C#Cc1cnc2[nH]ncc2c1 (stereo not shown) [7i, 1-(4-(4-(3-((1H-Pyrazolo[3,4-b]pyridin-5-yl)ethynyl)-4-methylbenzamido)-2-(trifluoromethyl)benzyl)piperazin-1-yl)-N-(2-(2,6-dioxopiperidin-3-yl)-1,3-dioxoisoindolin-4-yl)-3,6,9,12-tetraoxapentadecan-15-amide]
Ba/F3 Bcr-Abl^T315I; Mus musculus, BaF3, 72 h
  IC50: 95.4 ± 37.4 nM
Ba/F3 Bcr-Abl^WT; Mus musculus, BaF3, 72 h
  IC50: 19.9 ± 4.2 nM
K562; Homo sapiens, K562, 72 h
  IC50: 11.4 ± 7.3 nM
Bcr-Abl^T315I
  DR against Ba/F3 Bcr-Abl^T315I (%) 100 nmol/L: −22.44%
  DR against Ba/F3 Bcr-Abl^T315I (%) 300 nmol/L: −19.45%

## Cc1ccc(C(=O)Nc2ccc(CN3CCN(CCOCCOCCOCCOCCOCCC(=O)Nc4cccc5c4C(=O)N(C4CCC(=O)NC4=O)C5=O)CC3)c(C(F)(F)F)c2)cc1C#Cc1cnc2[nH]ncc2c1 (stereo not shown) [7j, 1-(4-(4-(3-((1H-Pyrazolo[3,4-b]pyridin-5-yl)ethynyl)-4-methylbenzamido)-2-(trifluoromethyl)benzyl)piperazin-1-yl)-N-(2-(2,6-dioxopiperidin-3-yl)-1,3-dioxoisoindolin-4-yl)-3,6,9,12,15-pentaoxaoctadecan-18-amide]
Ba/F3 Bcr-Abl^T315I; Mus musculus, BaF3, 72 h
  IC50: 60.1 ± 0.3 nM
Ba/F3 Bcr-Abl^WT; Mus musculus, BaF3, 72 h
  IC50: 14.3 ± 0.3 nM
K562; Homo sapiens, K562, 72 h
  IC50: 2.8 ± 0.4 nM
Bcr-Abl^T315I
  DR against Ba/F3 Bcr-Abl^T315I (%) 100 nmol/L: −23.27%
  DR against Ba/F3 Bcr-Abl^T315I (%) 300 nmol/L: 21.17%

## Cc1ccc(C(=O)Nc2ccc(CN3CCN(CCOCCOCCOCCOCCOCCOCCC(=O)Nc4cccc5c4C(=O)N(C4CCC(=O)NC4=O)C5=O)CC3)c(C(F)(F)F)c2)cc1C#Cc1cnc2[nH]ncc2c1 (stereo not shown) [7k, 1-(4-(4-(3-((1H-Pyrazolo[3,4-b]pyridin-5-yl)ethynyl)-4-methylbenzamido)-2-(trifluoromethyl)benzyl)piperazin-1-yl)-N-(2-(2,6-dioxopiperidin-3-yl)-1,3-dioxoisoindolin-4-yl)-3,6,9,12,15,18-hexaoxahenicosan-21-amide]
Ba/F3 Bcr-Abl^T315I; Mus musculus, BaF3, 72 h
  IC50: 306 ± 69.3 nM
Ba/F3 Bcr-Abl^WT; Mus musculus, BaF3, 72 h
  IC50: 107 ± 24.9 nM
K562; Homo sapiens, K562, 72 h
  IC50: 10.5 ± 0.5 nM
Bcr-Abl^T315I
  DR against Ba/F3 Bcr-Abl^T315I (%) 100 nmol/L: 19.38%
  DR against Ba/F3 Bcr-Abl^T315I (%) 300 nmol/L: 25.53%

## Cc1ccc(C(=O)Nc2ccc(CN3CCN(CCC(=O)Nc4cccc5c4C(=O)N(C4CCC(=O)NC4=O)C5=O)CC3)c(C(F)(F)F)c2)cc1C#Cc1cnc2[nH]ncc2c1 (stereo not shown) [7l, 3-((1H-Pyrazolo[3,4-b]pyridin-5-yl)ethynyl)-N-(4-((4-(3-((2-(2,6-dioxopiperidin-3-yl)-1,3-dioxoisoindolin-4-yl)amino)-3-oxopropyl)piperazin-1-yl)methyl)-3-(trifluoromethyl)phenyl)-4-methylbenzamide]
Ba/F3 Bcr-Abl^T315I; Mus musculus, BaF3, 72 h
  IC50: 65.8 ± 28.8 nM
Ba/F3 Bcr-Abl^WT; Mus musculus, BaF3, 72 h
  IC50: 5.4 ± 0.8 nM
K562; Homo sapiens, K562, 72 h
  IC50: 2.1 ± 0.9 nM
Bcr-Abl^T315I
  DR against Ba/F3 Bcr-Abl^T315I (%) 100 nmol/L: −30.35%
  DR against Ba/F3 Bcr-Abl^T315I (%) 300 nmol/L: 37.19%
